ChEMBL document CHEMBL1138098, “Novel 1,4-benzodiazepine-2,5-diones as Hdm2 antagonists with improved cellular activity” (Bioorg Med Chem Lett, 2006)

Assays:
JAR [1] = experiment: Induction of PIG3 production in JAR cells at 1.1 uM; type: functional, Homo sapiens
Method in brief: (§1)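 JAR cells were treated with compound at 1.1, 3.3, 10 or 30 μM. PIG-3 protein was measured by ELISA and normalized to cellular protein, reported as ng/mg.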

JAR [2] = experiment: Induction of PIG3 production in JAR cells at 3.3 uM; type: functional, Homo sapiens; method in brief: as §1
JAR [3] = experiment: Induction of PIG3 production in JAR cells at 10 uM; type: functional, Homo sapiens; method in brief: as §1
[4] = molecular target: E3 ubiquitin-protein ligase Mdm2 (Homo sapiens, UniProt Q00987); experiment: Inhibition of p53-Hdm2 interaction by FP assay
E3 ubiquitin-protein ligase Mdm2, sequence (Q00987 whole entry): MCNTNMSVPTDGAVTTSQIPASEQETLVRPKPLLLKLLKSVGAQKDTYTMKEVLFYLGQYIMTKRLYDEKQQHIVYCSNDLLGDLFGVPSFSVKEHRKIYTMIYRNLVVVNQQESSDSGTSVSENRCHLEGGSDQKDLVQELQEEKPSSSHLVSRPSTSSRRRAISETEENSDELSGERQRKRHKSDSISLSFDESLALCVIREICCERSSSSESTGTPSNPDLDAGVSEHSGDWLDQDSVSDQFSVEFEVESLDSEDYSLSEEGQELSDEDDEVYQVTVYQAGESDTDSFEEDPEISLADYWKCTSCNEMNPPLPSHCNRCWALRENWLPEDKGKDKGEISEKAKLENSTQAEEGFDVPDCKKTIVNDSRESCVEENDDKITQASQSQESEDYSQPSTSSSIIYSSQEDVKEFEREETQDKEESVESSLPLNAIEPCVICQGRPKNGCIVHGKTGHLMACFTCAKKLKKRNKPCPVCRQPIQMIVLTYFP

JAR [5] = experiment: Induction of PIG3 production in JAR cells at 30 uM; type: functional, Homo sapiens; method in brief: as §1

Row | IC50 [4] | SMILES | Activity (JAR [1]) | Activity (JAR [2]) | Activity (JAR [3]) | Activity (JAR [5])
1 | – | C[C@H](c1cc(F)c(Cl)cc1N)N1C(=O)c2cc(I)ccc2N(CCN2CCOCC2)C(=O)[C@@H]1c1ccc(Cl)cc1 | 37 ng/mg | 110 ng/mg | 313 ng/mg | –
2 | > 12.5 µM | C=CCOc1cc(Cl)ccc1CN1C(=O)c2cc(I)ccc2N(CCOCCOC)C(=O)[C@@H]1c1ccc(Cl)cc1 | – | – | – | –
3 | – | CN(C)CCCN1C(=O)[C@H](c2ccc(Cl)cc2)N(Cc2ccc(Cl)cc2N)C(=O)c2cc(I)ccc21 | 36 ng/mg | 68 ng/mg | -92 ng/mg | –
4 | – | CN(C)CCCCN1C(=O)[C@H](c2ccc(Cl)cc2)N(Cc2ccc(Cl)cc2N)C(=O)c2cc(I)ccc21 | 32 ng/mg | 79 ng/mg | -136 ng/mg | –
5 | – | COCCOCCN1C(=O)[C@H](c2ccc(Cl)cc2)N(Cc2ccc(Cl)cc2O)C(=O)c2cc(I)ccc21 | 62.3 ng/mg | 74 ng/mg | 99 ng/mg | –
6 | – | CC(c1ccc(Cl)cc1N)N1C(=O)c2cc(I)ccc2N(CCCCC(=O)O)C(=O)[C@@H]1c1ccc(Cl)cc1 (stereo not given in full) | 44 ng/mg | 77 ng/mg | – | –
7 | – | CN1CCN(CCCCN2C(=O)[C@H](c3ccc(Cl)cc3)N(Cc3ccc(Cl)cc3N)C(=O)c3cc(I)ccc32)CC1 | 43 ng/mg | 125 ng/mg | 32 ng/mg | –
8 | – | C[C@H](c1cc(O)c(Cl)cc1N)N1C(=O)c2cc(I)ccc2N(CCN2CCOCC2)C(=O)[C@@H]1c1ccc(Cl)cc1 | 34 ng/mg | 54 ng/mg | 111 ng/mg | –
9 | – | Nc1cc(Cl)ccc1CN1C(=O)c2cc(I)ccc2N(CCCCC(=O)O)C(=O)[C@@H]1c1ccc(Cl)cc1 | 47 ng/mg | 74 ng/mg | 196 ng/mg | –
10 | – | C[C@H](c1ccc(Cl)cc1N)N1C(=O)c2cc(I)ccc2N(CCN2CCOCC2)C(=O)[C@@H]1c1ccc(Cl)cc1 | 79 ng/mg | 234 ng/mg | 395 ng/mg | –
11 | – | COCCOCCN1C(=O)[C@H](c2ccc(Cl)cc2)N([C@H](C)c2ccc(Cl)cc2N)C(=O)c2cc(I)ccc21 | 78 ng/mg | 218 ng/mg | 375 ng/mg | –
12 | – | CN1CCN(CCCN2C(=O)[C@H](c3ccc(Cl)cc3)N(Cc3ccc(Cl)cc3N)C(=O)c3cc(I)ccc32)CC1 | 57 ng/mg | 198 ng/mg | 385 ng/mg | –
13 | – | CC(c1ccc(Cl)cc1)N1C(=O)c2cc(I)ccc2N(CCCCC(=O)O)C(=O)[C@@H]1c1ccc(Cl)cc1 (stereo not given in full) | 60 ng/mg | 79.7 ng/mg | 208.7 ng/mg | 484.3 ng/mg
14 | – | Nc1cc(Cl)ccc1CN1C(=O)c2cc(I)ccc2N(CCCN2CCOCC2)C(=O)[C@@H]1c1ccc(Cl)cc1 | 55 ng/mg | 184 ng/mg | 375 ng/mg | –
